Test results: ChEMBL document CHEMBL1629686, “Substrate selectivity and a novel role in inhibitor discrimination by residue 237 in the KPC-2 beta-lactamase” (Antimicrob Agents Chemother, 2010)
≈ marks a conversion by molar mass, not a printed value.

How the values were obtained:
Escherichia coli [1] = experiment: Antimicrobial activity against Escherichia coli DH10B harboring beta-lactamase KPC-2 T237M mutant by agar dilution method; type: functional; settings: K-12 DH10B
How it was run: (§1)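 LB agar dilution MICs followed CLSI criteria, with inocula applied by Steers replicator. […] Piperacillin-tazobactam was tested at an 8:1 ratio. Wild-type and mutant blaKPC-2 were carried on pBC SK(+), or wild type on pBR322-catI, in E. coli DH10B.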

Klebsiella pneumoniae [2] = experiment: Selectivity index, Ratio of Kcat/Km for Klebsiella pneumoniae 1534 beta-lactamase KPC-2 T237S mutant to ratio of Kcat/Km for Klebsiella pneumoniae 1534 beta-lactamase KPC-2 by spectrophotometric analysis
How it was run: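 Kinetics used purified enzymes in 10 mM PBS, pH 7.4, room temperature, with 10 nM enzyme and substrate in excess. Km and Vmax came from a Michaelis-Menten fit. kcat/Km of the variant was compared with wild type as ΔΔG = −RT ln of the kcat/Km ratio.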

Escherichia coli [3] = experiment: Antimicrobial activity against Escherichia coli DH10B harboring beta-lactamase KPC-2 T237K mutant by agar dilution method; type: functional; settings: K-12 DH10B; how it was run: as §1
Escherichia coli [4] = experiment: Antimicrobial activity against Escherichia coli DH10B harboring beta-lactamase KPC-2 T237A mutant by agar dilution method; type: functional; settings: K-12 DH10B; how it was run: as §1
Escherichia coli [5] = experiment: Antimicrobial activity against Escherichia coli DH10B harboring plasmid […] by agar dilution method; type: functional; settings: K-12 DH10B; how it was run: as §1
Escherichia coli [6] = experiment: Antimicrobial activity against Escherichia coli DH10B harboring beta-lactamase KPC-2 T237Q mutant by agar dilution method; type: functional; settings: K-12 DH10B; how it was run: as §1
Escherichia coli [7] = experiment: Antimicrobial activity against Escherichia coli DH10B harboring beta-lactamase KPC-2 T237H mutant by agar dilution method; type: functional; settings: K-12 DH10B; how it was run: as §1
Escherichia coli [8] = experiment: Antimicrobial activity against Escherichia coli DH10B harboring beta-lactamase KPC-2 T237G mutant by agar dilution method; type: functional; settings: K-12 DH10B; how it was run: as §1
Klebsiella pneumoniae [9] = experiment: Activity of Klebsiella pneumoniae 1534 beta-lactamase KPC-2 T237A mutant by spectrophotometric analysis
How it was run: (§2)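 Purified KPC-2 variant enzymes (periplasmic lysate from E. coli, preparative isoelectric focusing). Hydrolysis followed by diode-array spectrophotometry in 10 mM PBS, pH 7.4, room temperature. Enzyme at 10 nM with substrate in molar excess for pseudo-first-order conditions. Vmax and Km came from a nonlinear least-squares Michaelis-Menten fit.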

Klebsiella pneumoniae [10] = experiment: Activity of Klebsiella pneumoniae 1534 beta-lactamase KPC-2 T237S mutant by spectrophotometric analysis; how it was run: as §2
Escherichia coli [11] = experiment: Antimicrobial activity against Escherichia coli DH10B harboring beta-lactamase KPC-2 T237W mutant by agar dilution method; type: functional; settings: K-12 DH10B; how it was run: as §1
Escherichia coli [12] = experiment: Antimicrobial activity against Escherichia coli DH10B harboring beta-lactamase KPC-2 T237V mutant by agar dilution method; type: functional; settings: K-12 DH10B; how it was run: as §1
Escherichia coli [13] = experiment: Antimicrobial activity against Escherichia coli DH10B harboring beta-lactamase KPC-2 T237E mutant by agar dilution method; type: functional; settings: K-12 DH10B; how it was run: as §1
Escherichia coli [14] = experiment: Antimicrobial activity against Escherichia coli DH10B harboring beta-lactamase KPC-2 T237I mutant by agar dilution method; type: functional; settings: K-12 DH10B; how it was run: as §1
Escherichia coli [15] = experiment: Antimicrobial activity against Escherichia coli DH10B harboring beta-lactamase KPC-2 T237D mutant by agar dilution method; type: functional; settings: K-12 DH10B; how it was run: as §1
Escherichia coli [16] = experiment: Antimicrobial activity against Escherichia coli DH10B harboring beta-lactamase KPC-2 T237Y mutant by agar dilution method; type: functional; settings: K-12 DH10B; how it was run: as §1
Escherichia coli [17] = experiment: Antimicrobial activity against Escherichia coli DH10B harboring beta-lactamase KPC-2 T237L mutant by agar dilution method; type: functional; settings: K-12 DH10B; how it was run: as §1
Escherichia coli [18] = experiment: Antimicrobial activity against Escherichia coli DH10B harboring plasmid pBR322-catI carrying beta-lactamase KPC-2 by agar dilution method; type: functional; settings: K-12 DH10B; how it was run: as §1
Escherichia coli [19] = experiment: Antimicrobial activity against Escherichia coli DH10B harboring beta-lactamase KPC-2 T237P mutant by agar dilution method; type: functional; settings: K-12 DH10B; how it was run: as §1
Escherichia coli [20] = experiment: Antimicrobial activity against Escherichia coli DH10B by agar dilution method; type: functional; settings: K-12 DH10B; how it was run: as §1
Escherichia coli [21] = experiment: Antimicrobial activity against Escherichia coli DH10B harboring beta-lactamase KPC-2 T237R mutant by agar dilution method; type: functional; settings: K-12 DH10B; how it was run: as §1
Escherichia coli [22] = experiment: Antimicrobial activity against Escherichia coli DH10B harboring beta-lactamase KPC-2 T237S mutant by agar dilution method; type: functional; settings: K-12 DH10B; how it was run: as §1
Escherichia coli [23] = experiment: Antimicrobial activity against Escherichia coli DH10B harboring beta-lactamase KPC-2 T237C mutant by agar dilution method; type: functional; settings: K-12 DH10B; how it was run: as §1
Klebsiella pneumoniae [24] = experiment: Antimicrobial activity against Klebsiella pneumoniae 1534 expressing beta-lactamase KPC-2 by agar dilution method; type: functional
How it was run: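 MICs were determined by LB agar dilution following CLSI criteria, with a Steers replicator. […] Piperacillin-tazobactam was kept at an 8:1 ratio.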

Klebsiella pneumoniae [25] = experiment: Ratio of Kcat/Km for Klebsiella pneumoniae 1534 beta-lactamase KPC-2 T237S mutant by spectrophotometric analysis; how it was run: as §2
Escherichia coli [26] = experiment: Antimicrobial activity against Escherichia coli DH10B harboring beta-lactamase KPC-2 T237N mutant by agar dilution method; type: functional; settings: K-12 DH10B; how it was run: as §1
Escherichia coli [27] = experiment: Antimicrobial activity against Escherichia coli DH10B harboring beta-lactamase KPC-2 T237F mutant by agar dilution method; type: functional; settings: K-12 DH10B; how it was run: as §1
Escherichia coli [28] = experiment: Antimicrobial activity against Escherichia coli DH10B harboring plasmid pBC SK(+) carrying wild type beta-lactamase KPC-2 by agar dilution method; type: functional; settings: K-12 DH10B; how it was run: as §1

## CO/N=C(\C(=O)N[C@@H]1C(=O)N2C(C(=O)O)=C(COC(C)=O)CS[C@H]12)c1csc(N)n1 [CEFOTAXIME]
Escherichia coli [1]
  MIC: 0.06 µg/mL (≈ 0.132 µM)
Klebsiella pneumoniae [2]
  fold change (FC): 2.7
Escherichia coli [3]
  MIC: 0.06 µg/mL (≈ 0.132 µM)
Escherichia coli [4]
  MIC: 0.06 µg/mL (≈ 0.132 µM)
Escherichia coli [5]
  MIC: 0.06 µg/mL (≈ 0.132 µM)
Escherichia coli [6]
  MIC: 0.06 µg/mL (≈ 0.132 µM)
Escherichia coli [7]
  MIC: 0.06 µg/mL (≈ 0.132 µM)
Escherichia coli [8]
  MIC: 0.06 µg/mL (≈ 0.132 µM)
Klebsiella pneumoniae [9]
  kcat: < 0.1 s⁻¹
Klebsiella pneumoniae [10]
  Km: 168 µM
  kcat: 43 s⁻¹
Escherichia coli [11]
  MIC: 0.06 µg/mL (≈ 0.132 µM)
Escherichia coli [12]
  MIC: 0.06 µg/mL (≈ 0.132 µM)
Escherichia coli [13]
  MIC: 0.06 µg/mL (≈ 0.132 µM)
Escherichia coli [14]
  MIC: 0.06 µg/mL (≈ 0.132 µM)
Escherichia coli [15]
  MIC: 0.125 µg/mL (≈ 0.274 µM)
Escherichia coli [16]
  MIC: 0.06 µg/mL (≈ 0.132 µM)
Escherichia coli [17]
  MIC: 0.06 µg/mL (≈ 0.132 µM)
Escherichia coli [18]
  MIC: 8 µg/mL (≈ 17.6 µM)
Escherichia coli [19]
  MIC: 0.06 µg/mL (≈ 0.132 µM)
Escherichia coli [20]
  MIC: 0.06 µg/mL (≈ 0.132 µM)
Escherichia coli [21]
  MIC: 0.06 µg/mL (≈ 0.132 µM)
Escherichia coli [22]
  MIC: 1 µg/mL (≈ 2.2 µM)
Escherichia coli [23]
  MIC: 0.06 µg/mL (≈ 0.132 µM)
Klebsiella pneumoniae [24]
  MIC: 16 µg/mL (≈ 35.1 µM)
Klebsiella pneumoniae [25]
  kcat/Km: 260000 M⁻¹ s⁻¹
Escherichia coli [26]
  MIC: 0.06 µg/mL (≈ 0.132 µM)
Escherichia coli [27]
  MIC: 0.06 µg/mL (≈ 0.132 µM)
Escherichia coli [28]
  MIC: 2 µg/mL (≈ 4.39 µM)
